Source: ChEMBL document CHEMBL3739259, “Defining Key Structural Determinants for the Pro-osteogenic Activity of Flavonoids” (J Nat Prod, 2015)
Calls of active or inactive are those of the source. No cut-off for these calls is given here.

Tests used:
[1] = system: MSC; assay: (§1) Induction of osteogenic differentiation in human MSC assessed as increase in ALP activity at 5 uM using p-NPP as substrate after 9 days by colorimetric method relative to control; format: functional
Summary of the method: (§2)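 ALP read on day 9 in passage-3 bone-marrow hMSCs cultured at high density in Os.D medium. Compound (1, 5 or 10 μM, 0.1% v/v DMSO final) was re-applied on days 0, 3 and 6. Colorimetric p-nitrophenyl phosphate method, normalised to time and cell number (pNP/min/20,000 cells). Expressed as % of untreated control; three independent triplicate experiments; one-way ANOVA versus vehicle.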

[2] = Cytotoxicity against human MSC assessed as cell viability at 5 uM treated for 6 days measured on day 7 by alamar blue assay (reference value: 96 to 101%); conditions: MSC cells, read-out: Activity
[3] = Cytotoxicity against human MSC assessed as cell viability at 1 uM treated for 3 days measured on day 4 by alamar blue assay (reference value: 97 to 100%); conditions: MSC cells, read-out: Activity
[4] = Cytotoxicity against human MSC assessed as cell viability at 10 uM treated for 6 days measured on day 7 by alamar blue assay (reference value: 96 to 101%); conditions: MSC cells, read-out: Activity
[5] = Cytotoxicity against human MSC assessed as cell viability at 5 uM treated for 3 days measured on day 4 by alamar blue assay (reference value: 97 to 100%); conditions: MSC cells, read-out: Activity
[6] = Cytotoxicity against human MSC assessed as cell viability at 10 uM measured on day 1 by alamar blue assay (reference value: 97 to 101%); conditions: MSC cells, read-out: Activity
[7] = Cytotoxicity against human MSC assessed as cell viability at 10 uM treated for 3 days measured on day 4 by alamar blue assay (reference value: 97 to 100%); conditions: MSC cells, read-out: Activity
[8] = Cytotoxicity against human MSC assessed as cell viability at 1 uM treated for 6 days measured on day 7 by alamar blue assay (reference value: 96 to 101%); conditions: MSC cells, read-out: Activity
[9] = Cytotoxicity against human MSC assessed as cell viability at 5 uM measured on day 1 by alamar blue assay (reference value: 97 to 101%); conditions: MSC cells, read-out: Activity
[10] = Induction of osteogenic differentiation in human MSC assessed as increase in ALP activity at 10 uM using p-NPP as substrate after 9 days by colorimetric method relative to control; format: functional; summary of the method: as §2
[11] = Cytotoxicity against human MSC assessed as cell viability at 1 uM measured on day 1 by alamar blue assay (reference value: 97 to 101%); conditions: MSC cells, read-out: Activity
[12] = system: MSC; assay: Induction of osteogenic differentiation in human MSC assessed as increase in ALP activity at 1 uM using p-NPP as substrate after 9 days by colorimetric method relative to control; format: functional; summary of the method: as §2
[13] = Cytotoxicity against human MSC assessed as […] in cell number at 1 to 10 uM after 9 days by methylene blue staining based microscopy relative to control; conditions: 216 h
Summary of the method: (§3)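 Passage-3 bone-marrow hMSCs, high density in Os.D medium, dosed with 1, 5 or 10 μM compound (0.1% v/v DMSO final) on days 0, 3 and 6 with medium changes. Cell number measured on day 9 by methylene blue proliferation assay. Expressed as % of untreated control; three independent triplicate experiments, mean ± SEM, one-way ANOVA versus vehicle.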

[14] = as §1; format: functional; summary of the method: as §2
[15] = system: MSC; assay: Induction of osteogenic differentiation in human MSC assessed as increase in ALP activity using p-NPP as substrate after 9 days by colorimetric method; format: functional; summary of the method: as §2
[16] = Cytotoxicity against human MSC assessed as cell viability at 1 uM treated for 6 days measured on day 7 by alamar blue assay (reference value: 98%); conditions: MSC cells, read-out: Activity
[17] = Cytotoxicity against human MSC assessed as cell viability at 10 uM after 24 hrs measured on day 1 by alamar blue assay (reference value: […] +/- 1%); conditions: MSC cells, read-out: Activity
[18] = Cytotoxicity against human MSC assessed as cell viability at 5 uM after 24 hrs measured on day 1 by alamar blue assay (reference value: […] +/- 1%); conditions: MSC cells, read-out: Activity
[19] = Cytotoxicity against human MSC assessed as cell viability at 10 uM treated for 6 days measured on day 7 by alamar blue assay (reference value: 98%); conditions: MSC cells, read-out: Activity
[20] = Cytotoxicity against human MSC assessed as cell viability at 1 uM measured on day 1 by alamar blue assay (reference value: […] +/- 1%); conditions: MSC cells, read-out: Activity
[21] = Cytotoxicity against human MSC assessed as decrease in cell number at 1 to 10 uM after 9 days by methylene blue staining based microscopy relative to control; conditions: 216 h; summary of the method: as §3
[22] = Cytotoxicity against human MSC assessed as cell viability at 5 uM treated for 3 days measured on day 4 by alamar blue assay (reference value: 100 +/- 1%); conditions: MSC cells, read-out: Activity
[23] = Cytotoxicity against human MSC assessed as cell viability at 1 uM treated for 3 days measured on day 4 by alamar blue assay (reference value: 100 +/- 1%); conditions: MSC cells, read-out: Activity
[24] = Cytotoxicity against human MSC assessed as cell viability at 5 uM treated for 6 days measured on day 7 by alamar blue assay (reference value: 98%); conditions: MSC cells, read-out: Activity
[25] = Cytotoxicity against human MSC assessed as cell viability at 10 uM treated for 3 days measured on day 4 by alamar blue assay (reference value: 100 +/- 1%); conditions: MSC cells, read-out: Activity
[26] = Decrease in ALP activity in human MSC using p-NPP as substrate at 10 uM after 9 days by colorimetric method relative to control; format: functional; parameters: Activity: scale not given: the % may be the effect or the level left
Summary of the method: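 Passage-3 bone-marrow hMSCs from healthy donors, cultured at high density in osteogenic (Os.D) medium; compound given at days 0, 3 and 6 with media change every 3 days, final 0.1% (v/v) DMSO; vehicle, 50 nM calcitriol and untreated controls. Day-9 ALP by para-nitrophenyl phosphate colorimetry, normalised to time and cell number (methylene blue); % of untreated control, 3 independent triplicate experiments ± SEM.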

[27] = Decrease in ALP activity in human MSC using p-NPP as substrate at 5 uM after 9 days by colorimetric method relative to control; format: functional; parameters: Activity: scale not given: the % may be the effect or the level left; summary of the method: as §2
[28] = Cytotoxicity against human MSC assessed as decrease in cell number at 10 uM after 9 days by methylene blue staining based microscopy relative to control; conditions: 216 h; summary of the method: as §3
[29] = Cytotoxicity against human MSC assessed as decrease in cell number at 5 uM after 9 days by methylene blue staining based microscopy relative to control; conditions: 216 h; summary of the method: as §3

Compound | Activity [1] | viability at 144 h, 5 µM [2] [%] | viability at 72 h, 1 µM [3] [%] | viability at 144 h, 10 µM [4] [%] | viability at 72 h, 5 µM [5] [%] | viability at 1 day, 10 µM [6] [%] | viability at 72 h, 10 µM [7] [%] | viability at 144 h, 1 µM [8] [%] | viability at 1 day, 5 µM [9] [%] | fold change (FC) [10] | viability at 1 day, 1 µM [11] [%] | Activity [12] | Activity [10] [%] | Activity [21] | fold change (FC) [26] | Activity [27] [%] | also measured
COc1ccc([C@@H]2CC(=O)c3c(O)cc(O)cc3O2)cc1O [HESPERETIN] | inactive | 99 | 98 | 98 | 102 | 96 | 103 | 97 | 95 | 1.72 | 102 | inactive | – | – | – | – | Activity [13]: Toxic
O=c1c(O)c(-c2ccc(O)cc2)oc2cc(O)cc(O)c12 [KAEMPFEROL] | – | 100 | 97 | 97 | 98 | 104 | 98 | 100 | 104 | 1.32 | 96 | inactive | 268 | – | – | – | Activity [14]: 237%; fold change (FC) [14]: 1.52; Activity [15]: Dose-dependent effect; Activity [13]: Toxic
O=C1C[C@@H](c2ccccc2)Oc2cc(O)cc(O)c21 [PINOCEMBRIN] | – | – | – | – | – | – | – | – | – | – | – | inactive | 121 | Non-toxic | – | – | Activity [14]: 107%; viability at 144 h, 1 µM [16]: 96%; viability at 24 h, 10 µM [17]: 111%; viability at 24 h, 5 µM [18]: 110%; viability at 144 h, 10 µM [19]: 98%; viability at 1 day, 1 µM [20]: 109%; viability at 72 h, 5 µM [22]: 95%; viability at 72 h, 1 µM [23]: 94%; viability at 144 h, 5 µM [24]: 97%; viability at 72 h, 10 µM [25]: 96%
O=c1c(O)c(-c2cc(O)c(O)c(O)c2)oc2cc(O)cc(O)c12 [MYRICETIN] | – | 98 | 97 | 98 | 97 | 101 | 101 | 97 | 94 | – | 100 | inactive | – | Toxic | 0.62 | – | fold change (FC) [27]: 0.74
O=C1C[C@@H](c2ccc(O)c(O)c2)Oc2cc(O)cc(O)c21 [ERIODICTYOL] | inactive | 102 | 103 | 101 | 102 | 99 | 102 | 101 | 98 | – | 102 | inactive | 111 | – | – | 98 | –
O=c1cc(-c2ccc(O)c(O)c2)oc2cc(O)cc(O)c12 [LUTEOLIN] | – | 94 | 99 | 96 | 96 | 93 | 94 | 97 | 96 | – | 100 | inactive | – | Toxic | 0.59 | – | –
O=c1cc(-c2cc(O)c(O)c(O)c2)oc2cc(O)cc(O)c12 [TRICETIN] | – | – | – | – | – | – | – | – | – | – | – | inactive | – | – | – | 99 | viability at 144 h, 1 µM [16]: 97%; viability at 24 h, 10 µM [17]: 104%; Activity [26]: 79%; viability at 24 h, 5 µM [18]: 106%; viability at 144 h, 10 µM [19]: 94%; viability at 1 day, 1 µM [20]: 108%; viability at 72 h, 5 µM [22]: 95%; viability at 72 h, 1 µM [23]: 99%; fold change (FC) [28]: 0.47; viability at 144 h, 5 µM [24]: 94%; viability at 72 h, 10 µM [25]: 95%; fold change (FC) [29]: 0.68
O=C(O[C@@H]1Cc2c(O)cc(O)cc2O[C@@H]1c1cc(O)c(O)c(O)c1)c1cc(O)c(O)c(O)c1 [EPIGALOCATECHIN GALLATE] | inactive | 101 | 93 | 102 | 91 | 90 | 89 | 101 | 98 | – | 101 | inactive | – | – | 0.75 | 84 | fold change (FC) [21]: 0.43
COc1ccc(-c2oc3cc(O)cc(O)c3c(=O)c2O)cc1O [TAMARIXETIN] | – | 96 | 97 | 93 | 97 | 102 | 93 | 94 | 102 | 1.32 | 105 | inactive | – | Toxic | – | – | fold change (FC) [14]: 1.52; Activity [15]: Dose-dependent effect
